# From PubChem BioAssay
# Values without a mark were called inactive. The list shows a part of the results. Activity calls are given as the source filed them.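 The calls were made as follows, unless noted: active = current rise at least 3 SD above the untreated control mean in each of two repeat wells; inactive = the rest.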
# Columns and labels:
# [1] = nonspecific flux increase, KCNQ1-free cells – parental CHO cells, counter-screen for KCNQ1 potentiator project (AID 493006;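 active = duplicate-averaged activation above buffer control mean plus 5 SD of those controls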;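 as to activation: fluorescence ratio of max minus min over baseline after K+ and Tl+ depolarization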); settings: parental CHO-K1 cells, FluxOR thallium flux, at 10 µM; stronger effect = higher value
# How it was run: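 Assay system: parental CHO-K1 cells lacking KCNQ1, loaded with FluxOR thallium dye; timing: dye 90 min RT, compound 20 min RT; signal: kinetic thallium-flux fluorescence; repeats: duplicate wells per compound, percent values averaged; benchmarks: buffer and R-L3 controls; reagent: Potassium/thallium depolarization pulse; read-out: fluorescence change ratio scaled 0% buffer, 100% R-L3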
# [2] = target: Potassium voltage-gated channel subfamily KQT member 1 (Homo sapiens) (UniProt P51787); assay: enhancement of KCNQ1 channel thallium flux – FluxOR thallium flux, CHO cells, duplicates, confirmation (AID 493007;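 active = potentiation averaged over duplicate wells exceeding buffer-only control mean by more than 3 SD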;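 as to outcome: cells depolarized by a potassium plus thallium sulfate stimulus after compound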); settings: KCNQ1 cell line, FluxOR thallium flux fluorescence, at 10 µM; stronger effect = higher value, % of reference activator effect, buffer zero
# Chain of Potassium voltage-gated channel subfamily KQT member 1 (Homo sapiens) (P51787 whole entry, looked up): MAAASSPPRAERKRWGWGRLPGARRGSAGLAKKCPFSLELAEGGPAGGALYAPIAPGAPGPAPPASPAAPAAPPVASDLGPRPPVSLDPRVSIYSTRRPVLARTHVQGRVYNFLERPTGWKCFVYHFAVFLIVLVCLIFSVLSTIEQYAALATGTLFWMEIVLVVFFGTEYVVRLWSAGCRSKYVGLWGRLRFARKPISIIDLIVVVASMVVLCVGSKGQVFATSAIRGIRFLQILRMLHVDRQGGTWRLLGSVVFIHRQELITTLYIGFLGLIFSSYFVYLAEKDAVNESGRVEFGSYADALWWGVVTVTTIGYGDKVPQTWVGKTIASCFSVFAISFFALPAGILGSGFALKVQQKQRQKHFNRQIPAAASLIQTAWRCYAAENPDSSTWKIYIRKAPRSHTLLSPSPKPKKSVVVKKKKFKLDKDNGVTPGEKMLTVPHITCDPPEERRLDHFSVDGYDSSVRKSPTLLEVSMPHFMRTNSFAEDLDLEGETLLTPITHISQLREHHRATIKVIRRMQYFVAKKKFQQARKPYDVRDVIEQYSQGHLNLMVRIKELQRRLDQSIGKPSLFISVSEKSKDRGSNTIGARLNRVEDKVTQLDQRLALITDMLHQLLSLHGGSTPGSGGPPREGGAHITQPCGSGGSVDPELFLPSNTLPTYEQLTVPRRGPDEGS
# How it was run: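 material = CHO cells stably expressing the KCNQ1 potassium channel | repeats = duplicate wells per compound | measure = percent activation between buffer and R-L3 responses | signal = FluxOR thallium-flux fluorescence, kinetic read | schedule = FluxOR dye loading 90 min, compound exposure 20 min, room temperature | control set = buffer and R-L3 controls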
# [3] = target: Potassium voltage-gated channel subfamily KQT member 2 (Rattus norvegicus) (UniProt O88943); assay: KCNQ2 thallium flux enhancement – KCNQ2-CHO-K1 cells, selectivity assay for KCNQ1 potentiator project (AID 493009;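 active = mean duplicate potentiation above the buffer control mean plus 5 SD of buffer wells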;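 also: assay conditions were tuned for KCNQ1 rather than KCNQ2 modulators; signal is max minus min fluorescence divided by baseline after thallium stimulus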); settings: FluxOR thallium flux fluorescence, at 10 µM; stronger effect = higher value, scaled: buffer 0, activator control 100
# Chain of Potassium voltage-gated channel subfamily KQT member 2 (Rattus norvegicus) (O88943 whole entry, looked up): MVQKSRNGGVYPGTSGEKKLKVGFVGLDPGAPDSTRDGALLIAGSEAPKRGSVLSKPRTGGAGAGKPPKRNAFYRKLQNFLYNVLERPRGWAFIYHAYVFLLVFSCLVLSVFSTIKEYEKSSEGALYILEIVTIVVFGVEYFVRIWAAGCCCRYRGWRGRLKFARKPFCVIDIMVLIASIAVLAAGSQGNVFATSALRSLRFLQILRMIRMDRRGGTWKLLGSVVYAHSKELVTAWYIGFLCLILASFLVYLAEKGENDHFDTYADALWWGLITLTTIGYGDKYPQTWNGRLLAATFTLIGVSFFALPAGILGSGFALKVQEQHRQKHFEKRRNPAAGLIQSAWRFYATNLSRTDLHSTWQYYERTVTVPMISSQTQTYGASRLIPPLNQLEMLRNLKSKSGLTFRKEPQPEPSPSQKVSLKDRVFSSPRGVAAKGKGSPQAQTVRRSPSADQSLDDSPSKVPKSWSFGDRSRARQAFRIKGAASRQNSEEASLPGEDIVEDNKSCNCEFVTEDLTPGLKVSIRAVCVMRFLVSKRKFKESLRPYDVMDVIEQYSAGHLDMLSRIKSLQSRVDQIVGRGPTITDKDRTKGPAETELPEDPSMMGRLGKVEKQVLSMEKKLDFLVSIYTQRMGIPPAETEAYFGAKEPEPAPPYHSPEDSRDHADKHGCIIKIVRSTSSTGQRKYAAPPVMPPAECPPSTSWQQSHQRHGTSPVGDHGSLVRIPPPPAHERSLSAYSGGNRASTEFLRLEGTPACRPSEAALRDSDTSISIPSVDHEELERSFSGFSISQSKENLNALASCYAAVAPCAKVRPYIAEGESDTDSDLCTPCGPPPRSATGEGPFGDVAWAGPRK
# [4] = target: Potassium voltage-gated channel subfamily KQT member 1 (Homo sapiens) (UniProt P51787); assay: KCNQ1 activators by electrophysiology – IonWorks patch clamp, KCNQ1-CHO cells, orthogonal assay for KCNQ1 potentiator project, confirmation (AID 493184); settings: automated patch clamp current, at 10 µM; stronger effect = higher value;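 as to current potentiation: percent change of the same well's current before compound addition so 0% = no change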
# How it was run: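 Assay system – CHO cells carrying KCNQ1 · Medium – pH 7.4 external bath · Probe or stimulus – depolarizing pulse to +40 mV from -90 mV · Compound dosing – one dose, 10 µM final · Measured by – automated perforated-patch electrophysiology · Measure – % potentiation of steady-state current relative to pre-compound · Repeats – two replicates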
# [5] = target: T1, Potassium voltage-gated channel subfamily E member 1 (Homo sapiens) + Potassium voltage-gated channel subfamily KQT member 1 (Homo sapiens) (UniProt P15382+P51787); assay: KCNQ1-E1 channel activation – thallium flux, CHO-K1 KCNQ1/E1 cells, selectivity assay for KCNQ1 potentiator project, confirmation (AID 493186;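 active = mean duplicate activation above the buffer control mean plus 5 SD of those controls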); settings: FluxOR thallium flux, at 10 µM; stronger effect = higher value
# T1 sequence (P51787 whole entry, looked up): as the sequence (P51787 whole entry, looked up) above
# How it was run: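 Assay system: CHO-K1 cells with KCNQ1/E1 | Dosing: Single compound concentration per well | Incubation: Dye 90 min, compound 20 min, room temperature | Measured by: FluxOR Tl+ flux fluorescence, kinetic read | Controls: Buffer low control, R-L3 high control | Replicates: Duplicate wells per compound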
# [6] = target: Potassium voltage-gated channel subfamily KQT member 1 (Homo sapiens) (UniProt P51787); assay: blockers of human KCNQ1 channel – cell-based, Tl flux, duplicate, confirmation (AID 588353;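 active = primary screen active, with duplicate mean exceeding buffer control mean plus 3 SD of buffer wells, cut at about 28% in these data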;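 also: 0% = buffer control ratio and 100% = XE991 inhibitor control ratio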); settings: KCNQ1 cell line, FluxOR thallium flux fluorescence, at 10 µM, stronger effect = higher value
# How it was run: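 Material: KCNQ1 CHO cells; also added: Thallium-potassium depolarizing stimulus buffer; timing: dye loading 90 min, compound 20 min, both room temperature; signal: FluxOR thallium flux fluorescence, 10 s baseline plus 110 s; evaluation: percent inhibition relative to buffer and XE991; benchmarks: buffer and XE991; repeats: duplicates, mean used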
# [7] = nonspecific activity in CHO-K1 cells without KCNQ1 – parental CHO cells, Tl flux, counter-screen for KCNQ1 inhibitor project (AID 588366;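 active = mean of duplicate thallium-flux fluorescence ratios in parental host cells more than 5 SD below the buffer control mean, cut at about 0.38 in these data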;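 also: ratio is peak minus minimum fluorescence divided by baseline fluorescence; actives read low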); settings: parental CHO-K1, FluxOR thallium flux fluorescence ratio; at 10 µM; stronger effect = lower value; zero means no signal rise above baseline
# How it was run: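 Assay system: CHO-K1 parental line without KCNQ1; Control set: buffer-only controls; Detection: kinetic Tl+ flux fluorescence with FluxOR dye; Schedule: FluxOR dye loading 90 min, compound exposure 20 min, room temperature.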
# [8] = target: Potassium voltage-gated channel subfamily KQT member 1 (Homo sapiens) (UniProt P51787); assay: block of human KCNQ1 potassium current – cell-based, automated electrophysiology, orthogonal assay, confirmation (AID 624120;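 active = KCNQ1 current drop exceeding 3 SD of negative control wells, seen in both duplicate runs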); settings: KCNQ1-CHO cells, automated patch clamp current; at 10 µM
# How it was run: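 Material: CHO cells expressing human KCNQ1 potassium channel; replication: duplicates; probe or stimulus: voltage stimulus of 2,000 ms steps to +40 mV, -80 mV holding; measured by: automated perforated-patch voltage clamp using amphotericin B; medium: pH 7.4 external buffer; dosing: single test compound dose of 10 µM final; read-out: steady-state current change vs pre-compound, percent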
# [9] = target: Potassium voltage-gated channel subfamily KQT member 2 (Rattus norvegicus) (UniProt O88943); assay: block of rat KCNQ2 potassium channel – cell-based, selectivity assay for KCNQ1 inhibitor project (AID 651746;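 active = mean percent inhibition of the KCNQ2 thallium signal more than 5 SD above the buffer-only control wells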;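 also: 0% = buffer control wells and 100% = XE-991 inhibitor control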); settings: KCNQ2 cells, FluxOR thallium flux fluorescence, at 10 µM; stronger effect = higher value
# [10] = target: T1, Potassium voltage-gated channel subfamily E member 1 (Homo sapiens) + Potassium voltage-gated channel subfamily KQT member 1 (Homo sapiens); assay: block of human IKs channel complex – CHO-K1 cells, thallium flux, FluxOR, selectivity assay for KCNQ1 inhibitor project (AID 652147;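 active = mean percent inhibition of duplicate wells above the buffer-only control mean plus 3 SD of those controls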;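 as to inhibition: 0% = buffer only wells and 100% = XE-991 inhibitor control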); settings: KCNQ1/KCNE1 cells, FluxOR thallium flux fluorescence, at 10 µM; stronger effect = higher value
# How it was run: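 System – KCNQ1/KCNE1 cells · Also added – depolarizing thallium/potassium stimulus, 5x stock with 12.5 mM Tl2SO4 and K2SO4 · Incubation – dye 90 min and compound 20 min at room temperature · Signal – kinetic FluxOR thallium-sensitive fluorescence, 1 Hz sampling, 150 s post-stimulus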
smiles,measurement,setting,value
O=C(Nc1nnc(-c2ccco2)o1)c1ccc(Cl)cc1,outcome,[1],inactive
same,outcome,[2],inactive
same,potentiation,[3],148% (active)
same,outcome,[4],inactive
same,outcome,[5],inactive
COC(=O)c1ccc(CNC(=O)CSc2nc3sc(C)c(C)c3c(=O)n2C)o1,activation,[1],268% (active)
same,potentiation,[2],89.5% (active)
same,outcome,[4],inactive
CCOc1ccc(-n2c(=S)sc3c(=O)n(-c4ccccc4)c(SC)nc32)cc1,outcome,[1],inactive
same,outcome,[2],inactive
same,outcome,[4],inactive
O=C(N1CCCCC1)N1CCN(C(=O)N2CCCCC2)CC1,outcome,[1],inactive
same,potentiation,[2],19% (active)
same,outcome,[3],inactive
same,outcome,[4],inactive
same,outcome,[5],inactive
O=C(NNc1c2ccccc2nc2ccccc12)c1ccccc1Cl,outcome,[1],inactive
same,outcome,[2],inactive
same,outcome,[4],inactive
COc1cccc(NC(=S)N/N=C2/CCCCc3ccccc32)c1,outcome,[1],inactive
same,potentiation,[2],26% (active)
same,outcome,[3],inactive
same,outcome,[4],inactive
same,outcome,[5],inactive
Cc1ccc(/C=C2\SC(=S)N(NS(=O)(=O)c3ccc(C)cc3)C2=O)cc1,outcome,[1],inactive
same,potentiation,[2],25.5% (active)
same,current potentiation,[4],21.1% (active)
same,outcome,[5],inactive
CCS(=O)(=O)N1Cc2ccccc2CC1C(=O)Nc1cccc(S(=O)(=O)N(C)C)c1 (stereo unspecified),outcome,[1],inactive
same,outcome,[2],inactive
same,outcome,[4],inactive
same,outcome,[5],inactive
CN(C(=S)NC(=O)c1ccc(F)cc1)C1CCCCC1,activation,[1],154% (active)
same,potentiation,[2],31.5% (active)
same,outcome,[4],inactive
CC1(c2ccc(OC(F)F)cc2)NC(=O)N(CC(=O)Nc2ccccc2)C1=O (stereo unspecified),outcome,[1],inactive
same,outcome,[2],inactive
same,outcome,[4],inactive
same,outcome,[5],inactive
COCC(=O)Nc1nnc(SCC(=O)N2C(C)CCCC2C)s1 (stereo unspecified),outcome,[1],inactive
same,outcome,[2],inactive
same,outcome,[4],inactive
same,outcome,[5],inactive
O=C(Nc1ccc(Cl)c(Cl)c1)N1CC=C(c2ccccc2)CC1,inhibition,[6],122% (active)
same,fluorescence ratio (Tl flux),[7],0.411
same,outcome,[8],inactive
same,inhibition,[9],110% (active)
same,inhibition,[10],134% (active)
CCOC(=O)CS(=O)(=O)c1nc(-c2ccc(F)cc2)cc(C(F)(F)F)n1,outcome,[1],inactive
same,outcome,[2],inactive
same,outcome,[4],inactive
S=c1[nH]c2ccccc2c2ccccc12,activation,[1],148% (active)
same,outcome,[2],inactive
same,outcome,[4],inactive
CCOC(=O)c1cnc(SC)nc1Sc1ccc(Cl)cc1Cl,inhibition,[6],97.5% (active)
same,fluorescence ratio (Tl flux),[7],0.406
same,outcome,[8],inactive
same,inhibition,[9],93% (active)
same,inhibition,[10],111% (active)
COCC(=O)NC1CC2CCC(C1)N2C(=S)Nc1ccccc1C(=O)OC (stereo unspecified),outcome,[1],inactive
same,outcome,[2],inactive
same,outcome,[4],inactive
N#Cc1ccc2ccn(CC(=O)NCc3ccccc3)c2c1,outcome,[1],inactive
same,outcome,[2],inactive
same,outcome,[4],inactive
Cc1cccc(N2CCN(C(=O)c3cnn4c(C(F)F)cc(-c5ccccc5)nc34)CC2)c1C,inhibition,[6],146% (active)
same,fluorescence ratio (Tl flux),[7],0.416
same,outcome,[8],inactive
same,inhibition,[9],115% (active)
N#C/C(=C/c1cn(-c2ccccc2)nc1-c1cccc(OCc2ccc(F)cc2)c1)C(=O)NCCCn1ccnc1,outcome,[1],inactive
same,outcome,[2],inactive
same,outcome,[4],inactive
CC(CNC(=O)COc1ccccc1)OC(=O)Nc1ccc(Cl)c(Cl)c1 (stereo unspecified),outcome,[1],inactive
same,outcome,[2],inactive
same,outcome,[4],inactive
O=C(NC(=S)Nc1nc2c(ccc3ccccc32)s1)c1cccs1,outcome,[1],inactive
same,potentiation,[2],81% (active)
same,outcome,[4],inactive
same,outcome,[5],inactive
Cc1ccc(-c2nn(-c3ccccc3)cc2/C=N/n2c(-c3cccs3)n[nH]c2=S)cc1,outcome,[1],inactive
same,potentiation,[2],23% (active)
same,outcome,[4],inactive
same,outcome,[5],inactive
CN(C(=S)NC(=O)c1ccccc1Br)C1CCCCC1,activation,[1],206% (active)
same,potentiation,[2],44% (active)
same,outcome,[4],inactive
O=C(NC(=S)Nc1nc2c(s1)CCCC2)c1ccc(C(=O)c2ccccc2)cc1,activation,[1],138% (active)
same,potentiation,[2],30% (active)
same,outcome,[4],inactive
CN(Cc1cccnc1)C(=O)Cc1ccc(NS(=O)(=O)c2cccc(C(F)(F)F)c2)cc1,outcome,[1],inactive
same,outcome,[2],inactive
same,outcome,[4],inactive
COc1ccc(C2c3ccc4ccccc4c3Oc3ncn(CCCO)c(=N)c32)cc1OC (stereo unspecified),outcome,[1],inactive
same,outcome,[2],inactive
same,outcome,[4],inactive
same,outcome,[5],inactive
COc1cccc2c1C(=O)C=C(C)C2=O,outcome,[1],inactive
same,outcome,[2],inactive
same,outcome,[4],inactive
CCOC(=O)N1CCN(C(=O)C2CCN(c3ncnc4c3sc3cccc(F)c34)CC2)CC1,inhibition,[6],109% (active)
same,fluorescence ratio (Tl flux),[7],0.427
same,outcome,[8],active
same,inhibition,[9],105% (active)
same,inhibition,[10],90% (active)
CC(C)COc1ccc(-c2nn(-c3ccccc3)cc2C(=O)Nc2nccs2)cc1,outcome,[1],inactive
same,outcome,[2],inactive
same,outcome,[4],inactive
same,outcome,[5],inactive
CCOC(=O)C1CCN(C(=O)COC(=O)c2cc(-c3cccs3)nn2-c2ccccc2)CC1,outcome,[1],inactive
same,outcome,[2],inactive
same,outcome,[4],inactive
Cn1nccc1C(=O)NC1CCCc2c1cnn2-c1ccc(F)cc1F (stereo unspecified),inhibition,[6],90% (active)
same,fluorescence ratio (Tl flux),[7],0.47
same,outcome,[8],inactive
same,inhibition,[9],60.3% (active)
same,outcome,[10],inactive
